Sampled rows, rich in hits. Any-hit rate of the full collection: about 1.7%.
CHRM5 PAM – CHRM5 positive allosteric modulation. activation, % at 3 µM. hit rate 0.3% among 360,000. AID 624038. CHO-K1 hM5, Fluo-8 calcium, ACh EC20 PAM; 0% = ACh EC20, 100% = ACh EC100. P08912;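 active means activation above the run cutoff, the mean activation of all test compounds plus 3 SD, cut at about 18% in these data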
Target sequence (P08912 whole entry, looked up): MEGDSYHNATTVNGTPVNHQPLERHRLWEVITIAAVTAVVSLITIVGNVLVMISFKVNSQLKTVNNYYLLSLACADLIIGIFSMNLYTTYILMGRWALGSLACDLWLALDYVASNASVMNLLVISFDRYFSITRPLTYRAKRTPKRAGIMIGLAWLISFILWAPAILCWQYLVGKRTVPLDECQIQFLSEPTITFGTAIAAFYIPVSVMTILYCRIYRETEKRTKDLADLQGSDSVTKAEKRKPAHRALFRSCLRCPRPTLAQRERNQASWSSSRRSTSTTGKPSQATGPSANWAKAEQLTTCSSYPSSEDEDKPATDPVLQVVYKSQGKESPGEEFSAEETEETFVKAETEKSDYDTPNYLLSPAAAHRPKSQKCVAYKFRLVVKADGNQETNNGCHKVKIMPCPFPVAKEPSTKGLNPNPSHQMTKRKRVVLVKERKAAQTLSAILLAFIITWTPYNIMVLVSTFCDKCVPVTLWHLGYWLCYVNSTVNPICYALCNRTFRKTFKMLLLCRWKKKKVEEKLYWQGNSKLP
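System: CHO-K1 cell line with stable human muscarinic M5 receptor expression | Also added: EC20 acetylcholine as agonist stimulus | Compound: One concentration, 3 µM final (nominal) | Timing: Fluo-8 loading 80 min at 37 °C plus 30 min room temperature | Measured by: Fluo-8 calcium dye fluorescence, kinetic read | Read-out basis: % activation, ACh-normalized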
CHO-K1 Ca PAM – counter-screen for M1 PAMs: effect in parental CHO-K1 cells; ATP EC20, Fluo-8 calcium fluorescence; 0% at ATP EC20, 100% at ATP max; activation, % at 3 µM; hit rate 0.02% among 360,000;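 active means activation above the run cutoff, the mean activation of all test compounds plus 3 SD, cut at about 40% in these data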;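 further: peak over basal fluorescence ratio in a 140 s read after ATP addition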
CHO-K1 Ca antag – M1 antagonist counterscreen hit in parental CHO-K1 cells. ATP-induced calcium, Fluo-8 fluorescence. AID 602250. hit rate 0.6% among 360,000. inhibition, % at 3 µM;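 active means inhibition above a per-plate cutoff, the plate's mean sample inhibition plus 3 SD, cut at about 24% in these data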;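 further: 0% = DMSO plus EC80 ATP and 100% = DMSO alone without ATP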
CHRM5 antagonist – CHRM5 antagonism in calcium assay. P08912. inhibition, % at 3 µM. hit rate 0.59% among 360,000. CHO-hM5 cells, Fluo-8 calcium fluorescence, ACh EC80;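 active means inhibition above a per-plate cutoff, the mean of that plate's test compounds plus 3 SD, cut at about 27% in these data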;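 further: 0% = acetylcholine EC80 with DMSO and 100% = DMSO without agonist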
CHRM5 agonist – agonists of human muscarinic M5 receptor (CHRM5) | activation, % at 3 µM | CHO-K1 hM5 cells, Fluo-8 calcium fluorescence; 0% DMSO wells, 100% maximal acetylcholine response | P08912 | hit rate 0.19% among 360,000;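 active means activation above the run's mean over test compounds plus 3 SD, cut at about 23% in these data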;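 further: signal is peak over basal fluorescence ratio across the kinetic read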
CHO-K1 Ca ag – counter-screen for M1 agonists: effect in parental CHO-K1 cells. hit rate 0.48% among 360,000. Fluo-8 calcium fluorescence; scaled to maximal ATP response, vehicle zero. activation, % at 3 µM. AID 602248; in the data active means activation above about 15%;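 further: untransfected CHO-K1 host cells lacking M1 receptor as counterscreen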
Numbers without * were called inactive; x = no result given.

SMILES | CHRM5 PAM | CHO-K1 Ca PAM | CHO-K1 Ca antag | CHRM5 antagonist | CHRM5 agonist | CHO-K1 Ca ag
Cc1cc(C)c(OCC(=O)Nc2ccc(NC(=O)c3ccco3)cc2)c([N+](=O)[O-])c1 | 25.7* | -12.1 | 0.7 | -1.8 | -0.3 | 1.0
Cc1cccc(CCN2C(Nc3ccccc3)=NC[C@@H]2CC(C)C)c1 | -42.8 | -22.4 | 37.0* | 14.8 | 58.1* | 64.3*
CCCn1c(=O)c(C(=O)NCc2ccncc2)c(O)c2ccccc21 | -2.5 | 1.3 | 29.3* | 0.2 | -1.1 | -0.6
Cc1cc(NC(=O)CCC(=O)N(Cc2ccco2)C(C(=O)NC2CCCC2)c2ccccc2F)no1 (stereo unspecified) | -4.7 | 17.9 | -14.4 | 3.0 | 0.0 | 2.0
O=C(NC1CCCCC1)C(=S)NCCc1ccccc1 | 1.7 | 8.8 | -5.2 | 4.9 | 0.7 | 21.1*
Cc1ccc(NC(=S)NC(=O)c2ccc(Br)o2)c(C)c1 | -4.1 | 3.3 | 9.5 | -2.3 | -1.0 | 19.3*
CC(=O)Nc1ccc(S(=O)(=O)N(C)CC(=O)Nc2ccc(F)c(F)c2F)cc1 | 7.1 | 7.8 | -16.5 | -3.0 | 2.9 | 0.9
COc1ccc(NC(=O)N2c3ccccc3C(C)=CC2(C)C)cc1 | -7.0 | -12.7 | 6.8 | 5.8 | -0.6 | -0.4
CN(C(=O)c1ccc(NC(=O)Cc2ccc([N+](=O)[O-])cc2)cc1)C1CC1 | -3.9 | -14.7 | 3.2 | 18.3 | 21.8 | 8.3
CCOC(=O)Cn1c(=N)n(CCOc2ccc(F)cc2)c2ccccc21 | -4.5 | -29.6 | 7.0 | 8.7 | -1.3 | 0.0
O=C(Nc1cc(S(=O)(=O)N2CCCCC2)ccc1Cl)c1ccccc1NS(=O)(=O)c1ccc(F)cc1 | -15.4 | 2.4 | 21.2 | 30.4* | 4.4 | 11.6
CCOC(=O)c1ccc(NC(=O)c2ccc(C)c(S(=O)(=O)N3CCOCC3)c2)cc1 | -16.2 | 1.1 | 29.6* | 28.9* | 4.5 | 13.0
CC(C)CN(C(=O)COC(=O)CCc1nc2ccccc2s1)c1c(N)n(Cc2ccccc2)c(=O)[nH]c1=O | 4.2 | -28.7 | -1.0 | -4.4 | 3.8 | -0.2
CCOc1ccc(OCC)c(Nc2cc(C)nc3nc(C)nn23)c1 | -6.7 | -10.9 | 34.5* | 0.2 | -2.0 | 0.0
NS(=O)(=O)c1ccc(CCNC(=O)c2ccccc2F)cc1 | -4.7 | -9.9 | 27.9* | 0.2 | 0.6 | 0.1
NC(=O)CSc1nnnn1CC(CC(=O)O)c1ccccc1 (stereo unspecified) | -3.8 | -5.7 | 24.8* | 1.3 | -1.0 | -0.1
O=C(O)CCCn1cc(NC(=O)c2ccc(F)cc2)cn1 | 1.3 | 7.6 | 0.8 | -6.6 | 1.6 | -0.2
CC(C)C[C@H]1CN=C(Nc2ccccc2)N1CCc1ccc(F)cc1 | -40.0 | -16.6 | 22.6 | 13.1 | 64.1* | 64.2*
Cc1ccccc1OCCCCc1c(C)n[nH]c1C | -16.8 | -4.0 | 14.6 | 18.9 | 2.3 | 8.5
Cc1ccc(O)c(C(=O)c2cnc(/N=C(\N)N(C)C)nc2)c1 | -1.0 | 28.9 | -23.0 | -5.9 | -8.1 | 1.1
O=C(CSc1nccn1-c1ncc(C(F)(F)F)cc1Cl)c1ccc(Br)cc1 | 21.8* | -5.8 | 18.0 | 19.3 | -1.6 | -0.3
O=C(NC(=S)Nc1ccccc1O)c1ccc(Cl)cc1Cl | -5.3 | 2.9 | 9.8 | -0.9 | -5.8 | -0.1
COCCNC(=S)N1CCc2cc(OC)c(OC)cc2C1COc1cc(C)cc(C)c1 (stereo unspecified) | 7.2 | 19.2 | -8.1 | -18.3 | -3.6 | 0.0
COCC(C)NS(=O)(=O)c1ccc(NC(=O)c2ccccn2)cc1 (stereo unspecified) | -17.8 | 5.3 | -11.1 | 30.2* | -3.0 | 1.5
CCC1(c2ccccc2)NC(=O)N(CC(=O)Nc2ccccc2N2CCCCC2)C1=O (stereo unspecified) | -6.6 | 7.7 | 12.4 | 12.3 | 20.0 | 38.1*
COc1ccc(NS(=O)(=O)c2ccc(C(=O)N3CCN(c4ccc(F)cc4)CC3)cc2)cc1 | -35.0 | -7.3 | 1.2 | 14.6 | 11.2 | 16.3*
O=C(CN(Cc1ccccc1)C(=O)CNS(=O)(=O)c1ccccc1)NCc1ccco1 | -0.2 | -3.4 | 1.1 | 13.4 | -2.1 | 0.6
Cc1c(NC(=O)Nc2cc(Cl)ccc2Cl)c(=O)n(-c2ccccc2)n1C | -8.5 | -13.1 | 7.0 | 29.0* | -6.1 | 0.3

Screening data from PubChem.
